Results on 25 compounds are retold here after ChEMBL document CHEMBL4725490, “Decreasing HepG2 Cytotoxicity by Lowering the Lipophilicity of Benzo[d]oxazolephosphinate Ester Utrophin Modulators” (ACS Med Chem Lett, 2020).

In brackets after ≈: the same amount, converted by molar mass. Activity calls are given as the source filed them. No cut-off for these calls is given here.

The nature of series [1]: Protein binding in mouse plasma.
Series [2] in a line: Kinetic aqueous solubility of the compound.
The nature of series [3]: Lipophilicity, log D of the compound at pH 7.4. As to conditions: buffer.
A short description of series [4]: Half life in mouse hepatocyte. As to conditions: hepatocytes.
The nature of series [5]: Apparent permeability across apical to basolateral side in human Caco2 cells. As to conditions: Caco-2.
Series [6] is described as follows: Inhibition of firefly luciferase activity using ATP as substrate preincubated followed by substrate addition and measured after 15 mins by firefly luciferase reporter gene assay. The arrangement: species or system Photinus pyralis. The procedure, abridged:
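Biochemical counter-screen measuring direct inhibition of recombinant firefly luciferase enzyme activity, used to flag interference in the H2K reporter assay.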

Series [7] is described as follows: Apparent permeability across basolateral to apical side in human Caco2 cells. The conditions noted are these: Caco-2.
For the next series, the system named is HepG2. Put plainly: Cytotoxicity against human HepG2 cells assessed as reduction in cell viability incubated for 40 hrs by cell titer glo assay. The conditions noted are these: HepG2, 40 h. It is filed as ADME, cell-based.
For a further series, the species on record is Mus musculus. Put plainly: Modulation activity of utrophin in dystrophic mouse muscle cells assessed increase in utrophin protein level by western blot analysis relative to control. The conditions noted are these: filed as modulator. The procedure, abridged: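 LUmdx dystrophic mouse muscle cells were treated with compound, and utrophin protein was quantified by Western blot. Values are fold increase in utrophin level.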

Series [8] in a line: Intrinsic clearance in mouse hepatocyte. As to conditions: hepatocytes.

Compound `CCP(=O)(OC)c1ccc2oc(-c3cccc(OC)c3)nc2c1` (stereo not given) gave a fraction unbound in series [1] of 0.04. This compound returned a kinetic solubility in series [2] greater than 250 µM. The compound further returned a logD in series [3] of 3.19. In series [4], this compound had a half-life of less than 3 min. Further, the Papp A→B in series [5] is 15.7 ×10⁻⁶ cm/s. Also, the IC50 in series [6] (read-out: IC50) amounted to 0.088 µM. Moreover, the Papp B→A in series [7] turned out to be 12.6 ×10⁻⁶ cm/s.

`CCP(=O)(OC)c1ccc2oc(-c3ccc(OC)cc3)nc2c1` (stereo not given) displayed a kinetic solubility in series [2] of 265 µM (≈ 87.8 µg/mL). The Papp A→B in series [5] turned out to be 13.3 ×10⁻⁶ cm/s. In addition, the IC50 in the series with HepG2 is 200 µM; in [6] (read-out: IC50), 0.19 µM. Further, the apparent permeability from basolateral to apical (Papp B→A) in series [7] is 10.7 ×10⁻⁶ cm/s.

On to `CCP(=O)(OC)c1ccc2nc(-c3ccnc(OC(F)F)c3)oc2c1` (stereo not given), for which the fraction unbound in series [1] is 0.07. In series [2], this compound had a solubility (kinetic) of 834 µM (≈ 307 µg/mL). Further, the log distribution coefficient (logD) in series [3] was found to be 2.6. In addition, in series [4], the half-life was greater than 240 min. The apical-to-basolateral permeability (Papp A→B) in series [5] was found to be 21.8 ×10⁻⁶ cm/s. In series [6] (read-out: IC50), the IC50 was greater than 30 µM. The Papp B→A in [7] amounted to 16.9 ×10⁻⁶ cm/s.

For `CCP(=O)(OC)c1ccc2nc(-c3ccc4c(c3)OC(F)(F)O4)oc2c1` (stereo not given), the fraction unbound in series [1] is 0.02. The compound also had a kinetic solubility in [2] of 574 µM (≈ 219 µg/mL). This compound displayed a half-life in [4] of 154 min. Further, the Papp A→B in [5] was found to be 17.2 ×10⁻⁶ cm/s. Besides, the IC50 in the series with HepG2 is 68.9 µM; in [6] (read-out: IC50), greater than 30 µM. Moreover, in [7], the Papp B→A was 16.2 ×10⁻⁶ cm/s.

Turning to `CCP(=O)(OC)c1ccc2oc(-c3cccc(C(F)(F)F)c3)nc2c1` (stereo not given), the IC50 in series [6] (read-out: IC50) is 12.1 µM.

For the compound `CCP(=O)(OC)c1ccc2oc(-c3cccnc3C(F)(F)F)nc2c1` (stereo not given), in series [1], the free fraction (fraction unbound) was 0.11. This compound also displayed a kinetic solubility in [2] of 854 µM (≈ 316 µg/mL). The compound also gave a logD in [3] of 2.2. The compound further came in with a half-life in [4] of 4 min. Further, the IC50 entry in series [6] is “Not Active”.

In series [1], `CCP(=O)(OC)c1ccc2nc(-c3cccnc3C(F)(F)F)oc2c1` (stereo not given) had a fraction unbound of 0.24. For the same compound, the solubility (kinetic) in series [2] is 699 µM (≈ 259 µg/mL). Moreover, the logD in series [3] worked out at 1.98. The half-life in series [4] turned out to be 5 min. The IC50 result in series [6] was “Not Active”.

As to `CCP(=O)(OC)c1ccc2nc(-c3cncc(C(F)(F)F)c3)oc2c1` (stereo not given), in series [1], the fraction unbound was 0.2. Further, in [2], the solubility (kinetic) amounted to 603 µM (≈ 223 µg/mL). Moreover, the logD in series [3] is 2.41. This compound also yielded a half-life in series [4] greater than 240 min. Moreover, the IC50 entry in series [6] is “Not Active”.

`CCP(=O)(OC)c1ccc2oc(-c3cccc(C(F)F)c3)nc2c1` (stereo not given) gave a fraction unbound in series [1] of 0.06. The compound further yielded a solubility (kinetic) in series [2] greater than 250 µM. In [3], the logD was 3.09. This compound also returned a half-life in series [4] of 20 min. For the same compound, the Papp A→B in series [5] turned out to be 14.2 ×10⁻⁶ cm/s. Also, the IC50 in series [6] (read-out: IC50) was found to be 2.48 µM. Further, the Papp B→A in [7] is 10.1 ×10⁻⁶ cm/s.

`CCP(=O)(OC)c1ccc2nc(-c3cncc(C(F)F)c3)oc2c1` (stereo not given): the fraction unbound in [1] is 0.23. In addition, in [2], the solubility (kinetic) turned out to be 487 µM (≈ 172 µg/mL). In addition, the logD in series [3] stood at 2.08. Also, the half-life in series [4] is greater than 240 min. Besides, the IC50 result in [6] is given as “Not Active”.

In turn, `CCP(=O)(OC)c1ccc2oc(-c3cncc(C(F)(F)F)c3)nc2c1` (stereo not given) showed a fraction unbound in [1] of 0.25. The compound also yielded a kinetic solubility in series [2] of 477 µM (≈ 177 µg/mL). The compound further showed a logD in series [3] of 2.44. In series [4], the half-life is greater than 240 min. The IC50 result in series [6] is “Not Active”. In the series filed under Mus musculus, the outcome was Active.

On to `CCP(=O)(OC)c1ccc2oc(-c3ccccc3OC(F)F)nc2c1` (stereo not given), for which the fraction unbound in series [1] is 0.03. The compound further displayed a kinetic solubility in [2] of 366 µM (≈ 134 µg/mL). In addition, the logD in series [3] is 2.45. Moreover, the half-life in [4] was less than 3 min. Besides, the Papp A→B in [5] is 18.8 ×10⁻⁶ cm/s. Besides, the IC50 entry in series [6] was “Not Active”. Moreover, the Papp B→A in series [7] came to 15.7 ×10⁻⁶ cm/s.

Take `CCP(=O)(OC)c1ccc2nc(-c3ccc(C(F)F)cc3)oc2c1` (stereo not given): in [1], the fraction unbound was 0.04. For the same compound, in series [2], the kinetic solubility turned out to be 556 µM (≈ 195 µg/mL). In series [3], this compound gave a logD of 2.98. Also, the IC50 result in series [6] is “Not Active”. In addition, the result in the series listed under Mus musculus was Active.

As to `CCP(=O)(OC)c1ccc2oc(-c3ccccc3C(F)F)nc2c1` (stereo not given), the fraction unbound in [1] was 0.03. The same compound registered a kinetic solubility in [2] greater than 250 µM. Further, the logD in series [3] stood at 2.8. Moreover, the half-life in series [4] was less than 3 min. The Papp A→B in series [5] is 16.2 ×10⁻⁶ cm/s. Also, the IC50 in [6] (read-out: IC50) stood at 5.73 µM. In series [7], the Papp B→A worked out at 11.2 ×10⁻⁶ cm/s.

In the case of `CCP(=O)(OC)c1ccc2nc(-c3ccccc3C(F)F)oc2c1` (stereo not given), the fraction unbound in [1] was 0.03. Also, the solubility (kinetic) in [2] is 446 µM (≈ 157 µg/mL). This compound displayed a logD in series [3] of 3.33. In series [4], the half-life is less than 3 min. This compound also had a CLH in series [8] greater than 250 µL/min/10^6 cells. In addition, in series [6], the IC50 entry was “Not Active”.

In series [1], `CCP(=O)(OC)c1ccc2oc(-c3ccnc(OC(F)F)c3)nc2c1` (stereo not given) gave a fraction unbound of 0.14. For the same compound, in series [2], the kinetic solubility came to 733 µM (≈ 270 µg/mL). This compound yielded a logD in [3] of 2.2. This compound also had a half-life in series [4] greater than 240 min. Besides, the Papp A→B in series [5] came to 22.3 ×10⁻⁶ cm/s. Moreover, the IC50 with HepG2 was 200 µM; in [6] (read-out: IC50) it was greater than 30 µM. Further, the outcome in the series listed under Mus musculus was Active. Moreover, the Papp B→A in series [7] stood at 20.6 ×10⁻⁶ cm/s.

Regarding `CCP(=O)(OC)c1ccc2oc(-c3ccc4c(c3)OC(F)(F)O4)nc2c1` (stereo not given), in series [1], the fraction unbound was 0.02. Moreover, in [2], the kinetic solubility is 576 µM (≈ 220 µg/mL). The compound also came in with a logD in [3] of 2.4. Besides, in [4], the half-life was found to be 154 min. Moreover, in series [5], the Papp A→B is 12.7 ×10⁻⁶ cm/s. The IC50 in series [6] (read-out: IC50) came to 23.6 µM. For the same compound, in series [7], the Papp B→A was 11.7 ×10⁻⁶ cm/s.

In [1], `CCP(=O)(OC)c1ccc2nc(-c3cccc(OC(F)F)c3)oc2c1` (stereo not given) gave a fraction unbound of 0.04. In [2], this compound gave a solubility (kinetic) of 8.4 µM (≈ 3.09 µg/mL). Further, in series [3], the logD worked out at 3.2. Also, the half-life in [4] was 37 min. In [5], the Papp A→B came to 18.1 ×10⁻⁶ cm/s. Further, the IC50 entry in series [6] is on record as “Not Active”. The Papp B→A in series [7] came out at 15.9 ×10⁻⁶ cm/s.

Consider `CCP(=O)(OC)c1ccc2nc(-c3ccc(F)cc3C(F)F)oc2c1` (stereo not given), for which, in series [1], the fraction unbound was 0.03. In [2], this compound had a solubility (kinetic) of 469 µM (≈ 173 µg/mL). In [3], this compound yielded a logD of 3.59. Further, the half-life in series [4] was found to be 38 min. Besides, in series [5], the Papp A→B came out at 12.3 ×10⁻⁶ cm/s. Moreover, the IC50 entry in series [6] is reported as “Not Active”. In series [7], the Papp B→A is 11.5 ×10⁻⁶ cm/s.

For `CCP(=O)(OC)c1ccc2oc(-c3cccc(OC(F)F)c3)nc2c1` (stereo not given), in series [4], the half-life is 13 min. The Papp A→B in series [5] worked out at 13.3 ×10⁻⁶ cm/s. In series [6] (read-out: IC50), the IC50 is greater than 30 µM. Besides, the Papp B→A in series [7] is 9.37 ×10⁻⁶ cm/s.

Compound `CCP(=O)(OC)c1ccc2oc(-c3ccc(C(F)F)cc3)nc2c1` (stereo not given) gave a fraction unbound in series [1] of 0.02. This compound also gave a solubility (kinetic) in series [2] of 530 µM (≈ 186 µg/mL). Further, the logD in series [3] was 3.06. Moreover, the IC50 entry in series [6] is on record as “Not Active”.

As for `CCP(=O)(OC)c1ccc2oc(-c3cncc(C(F)F)c3)nc2c1` (stereo not given), the fraction unbound in [1] is 0.26. The compound also yielded a solubility (kinetic) in [2] of 440 µM (≈ 155 µg/mL). This compound also displayed a logD in series [3] of 1.86. Also, the half-life in series [4] is greater than 240 min. For the same compound, the IC50 entry in [6] is given as “Not Active”.

For `CCP(=O)(OC)c1ccc2oc(-c3ccnc(C(F)(F)F)c3)nc2c1` (stereo not given), the half-life in [4] is greater than 240 min. In series [5], the Papp A→B came out at 12.3 ×10⁻⁶ cm/s. Further, the IC50 in the series on HepG2 is 200 µM; in [6], “Not Active”. Moreover, the Papp B→A in series [7] amounted to 11 ×10⁻⁶ cm/s.

Compound `CCP(=O)(OC)c1ccc2oc(-c3ccc(F)cc3C(F)F)nc2c1` (stereo not given) had a fraction unbound in [1] of 0.03. In series [2], this compound showed a solubility (kinetic) of 518 µM (≈ 191 µg/mL). Further, the logD in [3] was determined as 3.4. In [4], the half-life came out at 13 min. For the same compound, the IC50 entry in series [6] was “Not Active”.

Take `CCP(=O)(OC)c1ccc2oc(-c3ccc(F)cc3)nc2c1` (stereo not given): the PPB in series [1] worked out at 95%. Also, the kinetic solubility in series [2] is 378 µM (≈ 121 µg/mL). In [3], this compound showed a logD of 2.8. The Papp A→B in [5] came to 18 ×10⁻⁶ cm/s. Besides, the IC50 turned out to be 200 µM in the series on HepG2 and 0.115 µM in series [6] (read-out: IC50). Also, the Papp B→A in [7] turned out to be 15.7 ×10⁻⁶ cm/s.
